# Laboratory results as given in ChEMBL document CHEMBL4321800, “Synthesis, Identification, and Structure-Activity Relationship Analysis of GATA4 and NKX2-5 Protein-Protein Interaction Modulators” (J Med Chem, 2019).
# What was measured:
# Assay type in all cases: cell-based
# [1] = target: GATA4/NKX2-5 (Mus musculus) (UniProt Q08369+P42582); test: Modulation of mouse GATA4/mouse NKX2-5 protein-protein interaction expressed in Chlorocebus aethiops COS1 cells harboring 3xHA reporter gene assessed as transcriptional synergy at 10 uM after 24 hrs by luciferase reporter gene assay relative to control
# In short: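 COS-1 cells seeded 14 000/well, grown overnight, then transfected for 6 h in serum- and antibiotic-free medium with pGL3-3xHA reporter (three NKX2-5 sites, 100 ng/well) plus pMT2-GATA4 and pMT2-NKX2-5 (total 50 ng/well), Fugene 6 at 1:3 DNA/reagent. Compound or 0.1% DMSO vehicle for 24 h, then luminescence read. Triplicates, Grubbs outliers removed, expressed as % of control.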
# COS-1 = test: Induction of necrosis in Chlorocebus aethiops COS1 cells assessed as LDH release at 1 to 30 uM after 24 hrs by LDH assay relative to control; conditions: cos-1, 24 h
# In short: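 COS-1 cells in DMEM with 10% FBS at 37 °C, 5% CO₂, plated 10 000/well and exposed next day to 1–30 μM for 24 h. Medium samples mixed with NAD, iodonitrotetrazolium, lactate and phenazine methosulfate in 0.2 M Tris-HCl pH 8.2, 30 min at room temperature. Stopped with acetic acid, A490 read and normalized to maximal and spontaneous release.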
# [2] = target: Homeobox protein Nkx-2.5 (Mus musculus) (UniProt P42582); test: Modulation of mouse NKX2-5 expressed in Chlorocebus aethiops COS1 cells harboring 3xHA reporter gene assessed as protein-induced transcriptional activity at 10 uM after 24 hrs by luciferase reporter gene assay relative to control
# In short: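 COS-1 cells seeded 14 000/well and grown overnight. Transfection for 6 h in serum- and antibiotic-free medium with pGL3-3xHA reporter (100 ng/well) and pMT2-NKX2-5 (25 ng/well), Fugene 6 1:3. Compound or 0.1% DMSO vehicle for 24 h, then luciferase luminescence. Triplicate wells with Grubbs outlier removal, % of control.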
# [3] = target: Transcription factor GATA-4 (Mus musculus) (UniProt Q08369); test: Modulation of mouse GATA4 expressed in Chlorocebus aethiops COS1 cells harboring NP-112 reporter gene assessed as BNP promoter-driven transcriptional activity at 10 uM after 24 hrs by luciferase reporter gene assay relative to control
# In short: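 GATA reporter assay: COS-1 cells (14 000/well, overnight) transfected 6 h serum/antibiotic-free with NP-112 reporter (tandem GATA sites plus rat BNP minimal promoter, 100 ng/well) and pMT2-GATA4 (25 ng/well), Fugene 6 1:3. Treated 24 h with compound or 0.1% DMSO. Luminescence read; triplicates, Grubbs outliers removed, % of control.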
# Homeobox protein Nkx-2.5 (Mus musculus), sequence (P42582 whole entry): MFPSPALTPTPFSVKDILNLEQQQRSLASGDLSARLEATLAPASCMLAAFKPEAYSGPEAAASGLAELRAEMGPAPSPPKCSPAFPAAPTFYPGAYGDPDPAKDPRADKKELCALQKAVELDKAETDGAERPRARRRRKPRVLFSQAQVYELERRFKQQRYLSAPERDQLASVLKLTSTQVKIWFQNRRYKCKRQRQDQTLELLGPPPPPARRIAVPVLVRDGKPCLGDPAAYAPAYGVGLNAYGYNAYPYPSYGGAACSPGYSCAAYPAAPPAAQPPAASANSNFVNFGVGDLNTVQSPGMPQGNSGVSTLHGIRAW
# Transcription factor GATA-4 (Mus musculus), sequence (Q08369 whole entry): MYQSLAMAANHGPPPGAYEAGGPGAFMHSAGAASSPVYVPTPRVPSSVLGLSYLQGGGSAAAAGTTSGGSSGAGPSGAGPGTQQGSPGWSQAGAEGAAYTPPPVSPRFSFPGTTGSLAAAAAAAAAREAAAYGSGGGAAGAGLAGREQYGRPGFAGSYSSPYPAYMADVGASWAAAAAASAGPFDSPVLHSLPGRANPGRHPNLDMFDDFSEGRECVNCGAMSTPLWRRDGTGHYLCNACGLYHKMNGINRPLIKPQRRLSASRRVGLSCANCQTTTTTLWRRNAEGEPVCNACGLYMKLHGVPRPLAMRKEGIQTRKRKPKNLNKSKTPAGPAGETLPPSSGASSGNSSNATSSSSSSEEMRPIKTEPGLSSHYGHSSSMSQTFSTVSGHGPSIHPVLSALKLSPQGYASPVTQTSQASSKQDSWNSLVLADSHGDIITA
Structure (SMILES),Activity [1],further results
CCN(CC)c1ccc(N(C)C(=S)c2c(-c3ccccc3)noc2C)cc1,91%,–
CCN(CC)c1ccc(NC(=O)c2c(-c3ccccc3)nnn2CCOC)cc1,91%,–
CCN(CC)c1ccc(NC(=O)c2c(-c3c(Cl)cccc3Cl)noc2C)cc1,110%,–
CCN(CC)c1ccc(/C=N/c2c(-c3ccccc3)noc2C)c(O)c1,–,Activity (COS-1): < 8%
CCN(CC)c1ccc(NC(=O)c2c(-c3ccoc3)noc2C)cc1,110%,Activity [2]: 110%; Activity [3]: 99%
Cc1onc(-c2ccccc2)c1C(=O)Nc1nc(C(C)(C)C)cs1,110%,Activity [2]: 96%; Activity [3]: 110%
Cc1onc(-c2ccccc2)c1C(=O)Nc1ccc(C(=O)OCCN(C)C)cc1,110%,–
CCN(CC)c1ccc(NC(=O)c2c(-c3ccccc3Cl)noc2C)cc1,88%,Activity [2]: 97%; Activity [3]: 110%
CCN(CC)c1ccc(NC(=O)c2c(-c3ccccc3[N+](=O)[O-])noc2C)cc1,84%,–
CCN(CC)c1ccc(NC(=O)c2c(C)noc2-c2cc(C)on2)cc1,78%,Activity [2]: 84%; Activity [3]: 100%; Activity (COS-1): < 8%
CCN(CC)c1ccc(/N=C(\SC)c2c(-c3ccccc3)noc2C)cc1,86%,–
CC[N+](C)(c1ccc(NC(=O)c2c(-c3ccccc3)noc2C)cc1)C(C)C (configuration not stated),83%,–
CCN(CC)c1ccc(NC(=O)c2ncoc2-c2ccco2)cc1,120%,–
Cc1onc(-c2ccccc2)c1COc1ccc(C(=O)OCC(C)C)cc1,99%,–
CCN(CC)c1ccc(/C=N/c2c(-c3ccccc3)noc2C)cc1,96%,–
Cc1onc(-c2ccccc2)c1COc1ccc(C(=O)N(C)CCCO)cc1,100%,–
CC[N+](O)(CC)c1ccc(NC(=O)c2c(-c3ccccc3)noc2C)cc1.O=C([O-])c1cccc(Cl)c1,–,Activity (COS-1): < 8%
Cc1onc(-c2ccccc2)c1COc1ccc([N+](=O)[O-])cc1,85%,–
Cc1onc(-c2ccccc2)c1C(=O)Nc1ccc(OCc2ccccc2)cc1,–,Activity (COS-1): < 8%
CCN(CC)c1ccc(NC(=O)c2c(C(F)(F)F)nn(C)c2Oc2ccccc2)cc1,68%,–
Cc1onc(-c2ccccc2)c1C(=O)Nc1ccc(N(C)C)cc1,99%,–

Structure (SMILES),Activity [1],further results
CCN(CC)c1ccc(NC(=O)c2c(SC)nsc2SC)cc1,110%,–
CCN(CC)c1ccc(NC(=O)c2nn(-c3ccccc3)nc2C)cc1,100%,–
CCN(CC)c1ccc(NS(=O)(=O)c2c(-c3ccccc3)noc2C)cc1,98%,–
Cc1cc(NC(=O)c2c(-c3ccccc3)noc2C)ccc1C(C)C,93%,–
CCN(CC)c1ccc(CN(C(=O)Nc2ccc(C#N)cc2)c2c(-c3ccccc3)noc2C)cc1,85%,–
CCN(CC)c1ccc(NC(=O)c2cnn(C)c2-c2ccccc2)cc1,62%,–
CCN(CC)c1ccc(NC(=O)c2c(-c3ccc(Br)cc3)noc2C)cc1,70%,–
CCN(CC)c1ccc(NC(=O)c2ncoc2-c2ccccc2)cc1,110%,–
CCN(CC)c1ccc(NC(=O)c2c(-c3ccccc3)noc2C)cc1Cl,69%,–
CCN(CC)c1ccc(NCc2c[nH]nc2-c2cc(F)cc(F)c2)cc1,–,Activity (COS-1): < 8%
CCN(CC)c1ccc(NC(=O)c2cc(-c3ccc(Br)cc3)oc2C(F)(F)F)cc1,85%,–
CCN(CCO)c1ccc(NC(=O)c2c(-c3ccccc3)noc2C)cc1,67%,–
C#Cc1ccc(NC(=O)c2c(-c3ccccc3)noc2C)cc1,84%,–
CCN(CC)c1ccc(NC(=O)c2c(-c3coc(C)n3)noc2C)cc1,100%,Activity [2]: 86%; Activity [3]: 110%
CCN(CC)c1ccc(NC(=O)c2ccoc2CCc2cccs2)cc1,100%,–
CCN(CC)c1ccc(CN(C)c2c(-c3ccccc3)noc2C)cc1,82%,–
CCN(CC)c1ccc(NC(=O)c2c(-c3ccc(-c4ccc(F)cc4)cc3)noc2C)cc1,110%,–
Cc1onc(-c2ccccc2)c1COc1ccc(C(=O)OCc2ccoc2)cc1,100%,–
CCN(CC)c1ccc(NC(=O)c2c(-c3ccccc3)nnc3ccccc23)cc1,87%,–
CCN(CC)c1ccc(NCc2c(-c3ccccc3)noc2C)cc1,100%,–
CCN(CC)c1ccc(NC(=S)c2c(-c3ccccc3)noc2C)cc1,99%,–

Structure (SMILES),Activity [1],further results
CCN(CC)c1ccc(NC(=O)c2c(-c3ccccn3)noc2C)cc1,100%,–
COC(=O)c1ccc(NC(=O)c2c(-c3ccccc3)noc2C)cc1,92%,–
CCN(CC)c1ccc(NC(=O)c2c(-n3cccc3)sc(C)c2C)cc1,79%,Activity [2]: 90%; Activity [3]: 66%
CCN(CC)c1ccc(/N=C(\SCCF)c2c(-c3ccccc3)noc2C)cc1,110%,–
CCC(=O)c1ccc(OCc2c(-c3ccccc3)noc2C)cc1,76%,Activity [2]: 80%; Activity [3]: 78%
CCN(CC)c1ccc(NC(=O)c2c(-c3cc(C)on3)noc2C)cc1,100%,Activity [2]: 87%; Activity [3]: 100%
CCN(CC)c1ccc(C(=O)Nc2c(-c3ccccc3)noc2C)cc1,94%,–
CCN(CC)c1ccc(NC(=O)c2c(-c3ccc(C)s3)noc2C)cc1,100%,Activity [2]: 88%; Activity [3]: 92%
CCN(CC)c1ccc(N(C)C(=O)c2c(-c3ccccc3)noc2C)cc1,97%,Activity [2]: 100%; Activity [3]: 99%
CCN(CC)c1ccc(NC(=O)C2CCCC2)cc1,110%,–
CCN(CC)c1ccc(NC(=O)c2nnn(C)c2-c2ccccc2)cc1,78%,–
CCN(CC)c1ccc(NC(=O)c2cc(C)sc2-c2cc(C)on2)cc1,85%,Activity [2]: 96%; Activity [3]: 97%
CCN(CC)c1ccc(NC(=O)c2c[nH]nc2-n2cnnn2)cc1,110%,–
Cc1onc(-c2cccc([N+](=O)[O-])c2)c1C(=O)Nc1ccc(N(C)C)cc1,100%,–
Cc1onc(-c2ccccc2)c1C(=O)Nc1ccc(OCCN2CCOCC2)cc1,97%,–
Cc1onc(-c2ccccc2)c1C(=O)Nc1ccc(C(=O)OCC#N)cc1,90%,–
Cc1onc(-c2ccccc2)c1COc1ccc(C(=O)OCCCC#N)cc1,52%,Activity [2]: 52%; Activity [3]: 71%
CCN(c1ccc(NC(=O)c2c(-c3ccccc3)noc2C)cc1N)C(C)C,76%,–
COc1ccc(-c2cc(N)nn2C(=O)c2c(-c3ccccc3)noc2C)cc1,–,Activity (COS-1): < 8%
Cc1onc(-c2ccccc2)c1C(=O)Nc1ccc(C(=O)O)cc1,98%,–
CCCOC(=O)c1ccc(OCc2c(-c3ccccc3)noc2C)cc1,110%,–

Structure (SMILES),Activity [1],further results
CCN(CC)c1ccc(NC(=O)c2c(-c3cc(Br)cs3)noc2C)cc1,89%,–
CCN(CC)c1ccc(NC(=O)c2c(C)nc3ccccn23)cc1,78%,Activity [2]: 86%; Activity [3]: 94%
Cc1onc(-c2ccccc2)c1C(=O)Nc1ccc(-c2ccccc2)cc1,110%,Activity [2]: 97%; Activity [3]: 110%
CCN(CC)c1ccc(N(CCF)C(=O)c2c(-c3ccccc3)noc2C)cc1,79%,–
CCN(CC)c1ccc(NC(=O)c2ccnc(C(F)(F)F)c2)cc1,84%,–
CCCn1nnc(-c2ccccc2)c1C(=O)Nc1ccc(N(CC)CC)cc1,–,Activity (COS-1): < 8%
CCN(CC)c1ccc(N(Cc2c(-c3ccccc3)noc2C)C(C)=O)cc1,80%,–
CCN(CC)c1ccc(NC(=O)c2c(-c3ccccc3)nnn2C)cc1,84%,–
Cc1onc(-c2ccccc2)c1C(=O)Nc1ccc2c(c1)C(=O)CC2,79%,–
CCN(CC)c1ccc(NC(=O)c2c(-c3ccc([N+](=O)[O-])cc3)noc2C)cc1,100%,–
CCN(CC)C(=O)c1ccc(OCc2c(-c3ccccc3)noc2C)cc1,92%,–
CCN(CC)c1ccc(/N=C/c2c(-c3ccccc3)noc2C)cc1,100%,–
CCN(CC)c1ccc(NC(=O)c2ccnn2-c2ccccc2)cc1,–,Activity (COS-1): < 8%
CCN(CC)c1ccc(NC(=O)c2c[nH]nc2-c2ccccc2)cc1,–,Activity (COS-1): < 8%
CCN(CC)c1ccc(N(Cc2ccccc2)C(=O)c2c(-c3ccccc3)noc2C)cc1,66%,–
CCN(c1ccc(NC(=O)c2c(-c3ccccc3)noc2C)cc1[N+](=O)[O-])C(C)C,75%,–
CCC(O)c1ccc(OCc2c(-c3ccccc3)noc2C)cc1 (racemic),87%,–
CCN(CC)c1ccc(NC(=O)c2c(-c3c(Cl)ccc([N+](=O)[O-])c3Cl)noc2C)cc1,66%,–
CN(C)c1ccc(NCc2c[nH]nc2-c2ccc(F)cc2)cc1,–,Activity (COS-1): < 8%
CCN(CC)c1ccc(NC(=O)c2ccsc2)cc1,110%,–
